Reference: ChEMBL document CHEMBL1122630, “Inhibitors of inosinic acid dehydrogenase. 2-Substituted inosinic acids” (J Med Chem, 1984)

Legend:
[1] = molecular target: T1, Inosine-5'-monophosphate dehydrogenase (Escherichia coli K-12, UniProt P0ADG7); assay: Ability to inhibit Inosine-5'-monophosphate dehydrogenase isolated from Escherichia coli; details: read-out: I50
T1 sequence (P0ADG7 whole entry): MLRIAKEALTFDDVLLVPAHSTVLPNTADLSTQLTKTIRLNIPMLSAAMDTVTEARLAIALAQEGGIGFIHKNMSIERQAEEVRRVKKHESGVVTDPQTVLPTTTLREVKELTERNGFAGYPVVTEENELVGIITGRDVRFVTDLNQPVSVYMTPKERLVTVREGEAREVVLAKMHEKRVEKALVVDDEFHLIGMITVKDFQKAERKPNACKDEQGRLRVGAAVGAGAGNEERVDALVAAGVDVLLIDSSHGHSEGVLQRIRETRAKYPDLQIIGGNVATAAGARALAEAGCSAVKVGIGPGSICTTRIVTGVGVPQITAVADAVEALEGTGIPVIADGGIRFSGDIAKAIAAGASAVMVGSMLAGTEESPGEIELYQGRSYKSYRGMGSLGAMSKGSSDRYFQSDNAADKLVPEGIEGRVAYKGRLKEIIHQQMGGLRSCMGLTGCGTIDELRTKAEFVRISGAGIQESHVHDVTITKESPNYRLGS
Outline: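 Crude E. coli IMP dehydrogenase (0–40% ammonium sulfate precipitate) in 0.05 M Tris pH 8.5 with 33.4 mM KCl, 1.5 mM glutathione, 0.8 mM NAD+ and 0.002 unit enzyme, run at 25 °C. NADH rise at 340 nm gave initial rates. I50 was read graphically at 50 µM IMP, with inhibitor levels bracketing 50%; duplicates agreed within 20%. Ki came from a competitive-equation fit over 10–75 µM IMP.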

[2] = molecular target: IMP dehydrogenase (Escherichia coli); assay: Ability to inhibit Inosine-5'-monophosphate dehydrogenase isolated from Escherichia coli

Ki [2] [µM]	Structure (SMILES)	IC50 [1] [µM]
	CCCCCCCc1nc(O)c2ncn(C3O[C@@H](COP(=O)(O)O)[C@H](O)[C@@H]3O)c2n1 (some centres undefined)	270
	O=[N+]([O-])c1cc(CSc2nc(O)c3ncn(C4O[C@@H](COP(=O)(O)O)[C@H](O)[C@@H]4O)c3n2)cc([N+](=O)[O-])c1 (some centres undefined)	85
	CCCCCCCCCc1nc(O)c2ncn(C3O[C@@H](COP(=O)(O)O)[C@H](O)[C@@H]3O)c2n1 (some centres undefined)	160
	CCCCCCc1nc(O)c2ncn(C3O[C@@H](COP(=O)(O)O)[C@H](O)[C@@H]3O)c2n1 (some centres undefined)	580
190	CCCc1nc(O)c2ncn(C3O[C@@H](COP(=O)(O)O)[C@H](O)[C@@H]3O)c2n1 (some centres undefined)	
	COc1ccc(-c2nc(O)c3ncn(C4O[C@@H](COP(=O)(O)O)[C@H](O)[C@@H]4O)c3n2)cc1 (some centres undefined)	810
	O=P(O)(O)OC[C@@H]1OC(n2cnc3c(O)nc(Cc4ccccc4)nc32)[C@@H](O)[C@H]1O (some centres undefined)	770
46	COc1nc(O)c2ncn(C3O[C@@H](COP(=O)(O)O)[C@H](O)[C@@H]3O)c2n1 (some centres undefined)	
600	Cc1nc(O)c2ncn(C3O[C@@H](COP(=O)(O)O)[C@H](O)[C@@H]3O)c2n1 (some centres undefined)	
	O=P(O)(O)OC[C@@H]1OC(n2cnc3c(O)nc(Cc4cccnc4)nc32)[C@@H](O)[C@H]1O (some centres undefined)	430
	O=P(O)(O)OC[C@@H]1OC(n2cnc3c(O)nc(-c4ccccc4)nc32)[C@@H](O)[C@H]1O (some centres undefined)	> 1000
	O=P(O)(O)OC[C@@H]1OC(n2cnc3c(O)nc(SCc4ccccc4Cl)nc32)[C@@H](O)[C@H]1O (some centres undefined)	72
	O=[N+]([O-])c1cccc(CSc2nc(O)c3ncn(C4O[C@@H](COP(=O)(O)O)[C@H](O)[C@@H]4O)c3n2)c1 (some centres undefined)	33
120	O=P(O)(O)OC[C@@H]1OC(n2cnc3c(O)nc(Cl)nc32)[C@@H](O)[C@H]1O (some centres undefined)	
	CCCCCCCCc1nc(O)c2ncn(C3O[C@@H](COP(=O)(O)O)[C@H](O)[C@@H]3O)c2n1 (some centres undefined)	680
	CCCCCCCCCCc1nc(O)c2ncn(C3O[C@@H](COP(=O)(O)O)[C@H](O)[C@@H]3O)c2n1 (some centres undefined)	150
	O=P(O)(O)OC[C@@H]1OC(n2cnc3c(O)nc(-c4cccnc4)nc32)[C@@H](O)[C@H]1O (some centres undefined)	> 1000
	O=P(O)(O)OC[C@@H]1OC(n2cnc3c(O)nc(/C=C/c4ccccc4)nc32)[C@@H](O)[C@H]1O (some centres undefined)	69
	O=[N+]([O-])c1ccc(CSc2nc(O)c3ncn(C4O[C@@H](COP(=O)(O)O)[C@H](O)[C@@H]4O)c3n2)cc1 (some centres undefined)	56
